# Screens: PubChem BioAssay, several laboratories
# UCH37 inh = inhibitors of human deubiquitinating enzyme UCH37. AID 588478. 330,000 tested, 0.33% active. Q9Y5K5. purified proteasome/UCH37, Ub-AMC cleavage fluorescence. inhibition, % (test concentration not listed);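 active = mean inhibition over replicate wells above about 20%, limit read from the data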;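 also: 0% = compound-free wells with enzyme and 100% = wells lacking proteasome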
# Target sequence (Q9Y5K5 whole entry, looked up): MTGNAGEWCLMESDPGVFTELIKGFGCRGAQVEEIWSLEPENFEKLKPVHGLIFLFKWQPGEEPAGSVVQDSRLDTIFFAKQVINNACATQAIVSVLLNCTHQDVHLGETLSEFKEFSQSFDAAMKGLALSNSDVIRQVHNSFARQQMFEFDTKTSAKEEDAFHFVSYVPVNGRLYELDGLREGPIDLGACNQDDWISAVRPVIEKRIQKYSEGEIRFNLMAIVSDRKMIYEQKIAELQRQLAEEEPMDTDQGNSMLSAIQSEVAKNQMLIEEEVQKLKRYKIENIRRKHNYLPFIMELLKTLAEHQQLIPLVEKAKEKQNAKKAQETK
#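 system = Proteasome-associated human UCH37 deubiquitinase | amount = 0.15 nM proteasome as dispensed | medium = pH 7.4 Tris-HCl (50 mM) with ovalbumin, ATP-MgCl2, DTT | incubation = 30 min preincubation with enzyme, 25 min cleavage at room temperature | detection = AMC fluorescence 355/460 nm | read-out basis = percent inhibition | controls = no-proteasome and no-compound wells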
# MEKK2wt PB1 HTS = raises or lowers MEK5 binding to wildtype human MEKK2 PB1 domain. 290,000 tested, 1.1% active. bead flow cytometry, Alexa488-MEK5 binding to MEKK2 WT; actives lie on both sides. AID 1531. Q9Y2U5. binding response (% of control), % at 10 µM; in the data active = binding response below about 67% or above about 130%
# Rce1 inh = blocks yeast Ras-converting enzyme; Q03530; yeast membranes, quenched prenylated peptide cleavage fluorescence; calls only; 290,000 tested, 0.27% active;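 active = fall in fluorescence gain of 50% or more versus controls, with final raw signal at or below 3038400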;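 also: plate controls were neutral control wells for no effect and wells lacking membranes for full effect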
# MEKK2mut PB1 HTS = signal of MEK5 binding to mutant human MEKK2 PB1 domain | 290,000 tested, 0.35% active | bead flow cytometry, Alexa488-MEK5 binding to MEKK2 mutant | percent response, % at 10 µM; in the data active = percent response above about 24%, passing the limit was not always enough
# MEKK3 PB1 HTS = modulators (inhibitors or enhancers) of MEK5 binding to human MEKK3 PB1 domain; AID 1529; Q99759; bead-based flow cytometry, Alexa488-MEK5 binding to MEKK3; actives lie on both sides; 0 = blocked by unlabeled MEK5, 100 = vehicle; 290,000 tested, 1.4% active; binding response (% of control), % at 10 µM;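 active = binding response more than 3 SD above or below the average of its plate-row segment, actives on both sides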;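 also: Alexa488 bead fluorescence after subtracting the streptavidin-only scavenger bead signal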
# T cell HTS = T cell immune modulators affecting CD8 T cell-vesicle binding | 2C CD8+ T cell-vesicle binding, flow cytometry; hits give low values | response (vesicle binding), % at 7 µM | 330,000 tested, 0.068% active;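 active = response, share of CD8 T cells binding vesicles, and their 90th percentile fluorescence all below set limits, cut at about 80% in these data, passing the limit was not always enough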;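 also: values below 100% mean blocked vesicle binding to the CD8+ T cells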
#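 System: murine 2C transgenic CD8+ T lymphocytes; also added: QL9-loaded Drosophila micro-vesicles; times: binding 1.5 h at 37 °C; measured by: flow cytometry, PE anti-B7-1 (FL2) versus Alexa647 anti-CD8 (FL8), PFA-fixed; control set: Peptide-free naked vesicles (low) and QL9 vesicles with 0.7% DMSO vehicle (high)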
# An asterisk follows results filed as active; i = inactive; / = no result given; + = active, no number; [ ] = dose if it differs, or a comment. Rows were chosen to be rich in hits. Some 2.5% of all compounds tested hit in one or more screens of this group.
SMILES,UCH37 inh,MEKK2wt PB1 HTS,Rce1 inh,MEKK2mut PB1 HTS,MEKK3 PB1 HTS,T cell HTS
COc1ccc(C[C@H]2CN3C(=NC[C@@H]3Cc3ccccc3)N2C[C@H](C)NC(=O)CCC2CCCCC2)cc1,/,92,i,7,109,/
CCC(=O)/C=C1/Sc2ccc(OC)cc2N1CC,15,95,i,-2,92,498
COC(=O)/C=C1/S/C(=N/NC(=O)c2ccc(OC)cc2)NC1=O,25*,103,i,-1,103,301
CN1CCN(S(=O)(=O)c2cccc(C(=O)Nc3nc(-c4ccccc4)cs3)c2)CC1,3,/,i,/,/,471
CCOc1cc(CNC2CCCC2)ccc1OCc1ccccc1Cl,/,109,+,-1,90,287
Cc1ccc(S(=O)(=O)N2CCC(C(=O)NN=Cc3ccncc3)CC2)cc1,3,/,/,/,/,/
Cn1cccc1C=NNC(=O)c1sc2ccccc2c1Cl,-4,/,/,/,/,/
O=C(Nc1ccc(S(=O)(=O)Nc2ncccn2)cc1)c1cnc(Cl)c(Cl)c1,3,95,i,-1,101,270
COc1ccc(CC(=O)Nc2ccc(N3CCCC3)c(C)c2)cc1,-1,33*[inhibitor],i,-4,98,162
C=C(C)CC(NCCc1ccccc1)c1ccco1 (stereo not drawn),6,164*,i,-15,98,/
CC(=NNC(=O)CC1N=C(Cc2ccccc2)NNC1=O)c1ccc(C)cc1 (stereo not drawn),3,/,/,/,/,/
CCOc1ccc(CN2CCN(CC(O)Cn3c4ccccc4c4ccccc43)CC2)cc1 (stereo not drawn),4,138*,i,9,104,132
CCN(CC)c1ccc(NC(=O)C2=CC=CN3CCS(=O)(=O)N=C23)cc1,9,/,/,/,/,0.0*
CCN1C(=O)/C(=C/C=C2/SCCN2C)SC1=S,8,108,i,6,105,388
Cn1ncc(Br)c1C(=O)N1CCCCCC1,/,113,i,9,106,33*
CCCCc1cc(=O)oc2cc(OCC(=O)N3CCOCC3)ccc12,-31,97,+,-3,99,270
CCN(CC)c1ccc(C=Nn2c(-c3ccccc3Br)n[nH]c2=S)cc1,2,/,/,/,/,/
O=C(NN=Cc1ccc([N+](=O)[O-])cc1)c1cc2ccccc2o1,6,/,/,/,/,/
Cc1onc(-c2ccccc2Cl)c1C(=O)ON=C(N)c1ccc([N+](=O)[O-])o1,7,/,/,/,/,/
O=C(NN=C/C=C\c1ccccc1[N+](=O)[O-])c1ccco1,3,/,/,/,/,/
CCC(=O)Nc1ccc(Cl)c(NC(=O)c2cccnc2)c1,2,99,i,1,101,622
C#Cc1ccc([C@H]2C=C(C(=O)N3CCN(Cc4ccccc4)CC3)O[C@@H](OCC)[C@@H]2CCCO)cc1,2,91,i,3,95,/
Cc1cc(NS(=O)(=O)c2ccc(NC(=O)CSc3nc4ncc(Cl)cc4[nH]3)cc2)nc(C)n1,/,-4.0*,i,9,96,132
COc1ccc(OC)c(NC(=O)CCN2CCCCC2)c1,4,90,i,-1,89,76*
O=C(CNC(=O)c1ccccc1)Nc1cccc(C(F)(F)F)c1,6,43*[inhibitor],i,-115,93,180
SMILES,UCH37 inh,MEKK2wt PB1 HTS,Rce1 inh,MEKK2mut PB1 HTS,MEKK3 PB1 HTS,T cell HTS
COc1cccc(N=Nc2c(=O)[nH]n3c(=O)c4c([nH]c23)CCC4)c1,20*,100,i,5,104,143
CCOC(=O)CSc1nc(COc2ccccc2)nc2ccccc12,4,94,i,-3,98,47*
ON=C1CCc2cccc3cccc1c23,-3,/,/,/,/,/
O=C(NN=Cc1sc(N2CCOCC2)nc1-c1ccccc1)c1cccc(S(=O)(=O)N2CCOCC2)c1,0,/,/,/,/,/
Cc1nn(CCC(=O)O)c2nc(-c3cccnc3)cc(C(F)(F)F)c12,-67,106,+,4,106,310
CCC(=O)Nc1ccc(F)c(Cl)c1,0,107,i,10,107,172
CC(=NNC(=O)c1ccccc1F)c1ccc2c(c1)Nc1ccccc1S2,2,/,/,/,/,/
COc1ccc(C2/C(=C(/O)c3ccc(F)cc3)C(=O)C(=O)N2CCCN2CCOCC2)cc1OC (stereo not drawn),8,107,i,2,102,98
CCOc1ccc(NC(=O)Cn2c(=O)oc3cc(Cl)ccc32)cc1,-1,107,i,6,101,463
COC(=O)/C=c1\[nH]c2nnc(C)n2c1=O,-320,99,+,-2,96,225
